Scp1 inh – Scp-1 (human) phosphatase inhibition | Q9GZU7 | Recombinant Scp1, phosphopeptide, malachite green phosphate absorbance | inhibition, % at 20 µM | hit rate 0.88% among 340,000;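 active = inhibition above about 50% at 20 µM, limit read from the data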;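 note: plate controls were DMSO wells with enzyme for no effect and wells lacking enzyme for full effect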
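Material – SCP-1 phosphatase catalytic domain, residues 76-261 · Buffer or medium – Acidic Tris acetate buffer with magnesium and detergent · Also added – Phospho 17-mer peptide substrate · Compound – single 20 µM dose, 1% DMSO · Times – 45 min room-temperature reaction, 5 min colour, 30 min stabiliser · Technique – Phosphate-binding colour reagent, absorbance read at 630 nm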
DNMT1 block – inhibitors of human DNMT1; P26358; DNMT1 molecular beacon, Hinp1I cleavage, fluorescence; inhibition (reported as % activation of signal), % at 10 µM; hit rate 0.83% among 360,000; AID 588458; in the data active = inhibition above about 50%
STEP inh – STEP (human) phosphatase inhibition | P54829 | recombinant STEP, OMFP fluorogenic substrate, fluorescence | inhibition, % at 20 µM | hit rate 0.25% among 360,000;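 active = inhibition at 20 µM, scaled per plate between control wells, above about 37%, limit read from the data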;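 note: 0% = DMSO with enzyme and substrate and 100% = substrate only without enzyme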
Target sequence (P54829 whole entry, looked up): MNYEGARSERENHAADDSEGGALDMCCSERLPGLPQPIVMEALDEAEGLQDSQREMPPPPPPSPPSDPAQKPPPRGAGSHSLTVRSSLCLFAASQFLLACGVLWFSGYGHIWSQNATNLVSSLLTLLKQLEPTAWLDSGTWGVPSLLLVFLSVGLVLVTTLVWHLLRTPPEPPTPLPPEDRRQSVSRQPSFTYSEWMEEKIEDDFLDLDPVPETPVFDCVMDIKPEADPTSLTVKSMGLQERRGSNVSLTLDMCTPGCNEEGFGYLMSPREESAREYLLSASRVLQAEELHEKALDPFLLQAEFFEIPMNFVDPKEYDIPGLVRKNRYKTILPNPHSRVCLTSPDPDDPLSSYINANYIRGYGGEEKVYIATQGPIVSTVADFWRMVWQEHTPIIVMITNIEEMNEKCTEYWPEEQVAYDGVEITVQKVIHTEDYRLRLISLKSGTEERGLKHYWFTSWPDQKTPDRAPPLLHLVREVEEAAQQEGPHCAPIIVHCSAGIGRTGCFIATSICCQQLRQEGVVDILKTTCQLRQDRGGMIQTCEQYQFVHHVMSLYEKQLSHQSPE
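System: STEP (striatal-enriched tyrosine phosphatase) enzyme, cell-free; medium: Bis-Tris pH 6.0 buffer with DTT, detergent; dosing: 20 µM, 1% DMSO; times: reaction 20 min, ambient temperature; detection: fluorescence, 480/540 nm; read-out basis: normalized % inhibition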
LMPTP inh – LMPTP (human) inhibition | inhibition, % at 20 µM | hit rate 0.22% among 360,000 | AID 651560 | recombinant LMPTP-A, OMFP fluorogenic substrate, fluorescence intensity;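 active = compounds that cut the enzyme signal by at least half of the control window in the single-dose screen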;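 note: plate controls were DMSO wells with enzyme plus substrate for no effect and substrate without enzyme for full effect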
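Material: LMPTP-A; amount: 0.625 nM enzyme; doses: single 20 µM dose; times: reaction 50 min, room temperature, dark; technique: fluorescence intensity of OMFP turnover product; benchmarks: no-enzyme and uninhibited controls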
SUMO1-SIM PPI – alters human SUMO1 binding to SIM partners; AID 602429; SUMO1 binding to a labelled peptide, TR-FRET, 1 h; P63165; hit rate 0.33% among 360,000; inhibition, % at 20 µM; in the data active = inhibition above about 37%
Target sequence (P63165 whole entry, looked up): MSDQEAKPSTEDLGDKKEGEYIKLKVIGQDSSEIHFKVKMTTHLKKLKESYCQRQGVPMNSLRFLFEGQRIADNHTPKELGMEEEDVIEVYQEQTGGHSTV
GRK2 inh – blocks RNA aptamer binding to human GRK2; bead flow cytometry, FAM-aptamer displacement from GRK2; inhibition of aptamer binding, % at 10 µM; hit rate 0.59% among 330,000;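 active = inhibition of aptamer binding above 40%, roughly 3 SD of noise, on plates passing a quality check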;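 note: median bead fluorescence of bound FAM aptamer so fluorescent compounds give negative values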
Scp1 confirm – Scp-1 (human) inhibition, single-dose confirmed. hit rate 61% among 2,500. shares compounds with Scp1 inh. recombinant SCP-1 catalytic domain, phosphate release, malachite green absorbance. inhibition, % at 20 µM;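 note: plate controls were DMSO with enzyme for no effect and buffer wells lacking enzyme for full effect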
MG interference – colorimetric interference in Scp-1 counter-screen | shares compounds with Scp1 inh | Colorimetric interference counterscreen, malachite green absorbance 630 nm | apparent inhibition (interference), % at 20 µM | 2,500 tested, under 10 active | AID 540313;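 note: compounds added after enzyme reaction finished so only phosphate colour detection is probed; plate controls were DMSO wells with completed Scp-1 reaction for no effect and substrate wells lacking enzyme for full effect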
Scp1 DSF – binds human Scp-1, shifting its melting temperature; shares compounds with Scp1 inh; hit rate 25% among 1,500; thermal shift relative to vanadate control, % at 40 µM; Recombinant SCP1, Sypro Orange thermal shift Tm;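 active = substances whose mean melting-temperature shift, as a percentage of the reference inhibitor's shift, reaches about 5.3%, limit read from the data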;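 note: 0% = Tm of DMSO wells and 100% = Tm with sodium orthovanadate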
The depositor's hits bear a star; · = no result shown. Shown are actives, neighbours in structure and some others; about 2.2% of the full set was active somewhere.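 Rule for the calls, unless noted: active = inhibition of at least 30% at 20 µM; inactive = the rest.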

SMILES	Scp1 inh	DNMT1 block	STEP inh	LMPTP inh	SUMO1-SIM PPI	GRK2 inh	Scp1 confirm	MG interference	Scp1 DSF
NC(=O)c1ccsc1NC(=O)COC(=O)/C=C/c1ccc([N+](=O)[O-])cc1	71*	11	7	64*	14	6	59*	-6	4
COc1ccccc1C(=O)NCC(=O)OC(C)C(=O)N1CCOCC1 (stereo not drawn)	60*	-2	-1	0	1	0	5	-1	·
COc1ccc(Cn2nnnc2C(c2ccccn2)N2CCN(c3cc(Cl)ccc3C)CC2)cc1 (stereo not drawn)	-5	-13	-2	6	-7	0	·	·	·
CCN(CC)S(=O)(=O)c1ccc(SCC(=O)c2c(N)n(C3CC3)c(=O)[nH]c2=O)nc1	·	4	-3	0	6	·	·	·	·
COc1ccc(C2Nc3ccccc3NC3=C2C(=O)CC(C)(C)C3)cc1O (stereo not drawn)	56*	21	1	-1	-11	1	-6	-20	·
CC(=O)N1CCN(C(=O)c2cccc(NS(=O)(=O)c3ccc(Br)cc3)c2)CC1	-5	4	0	-2	-1	4	·	·	·
Cc1noc(C)c1NC(=O)N(C)C[C@H]1Oc2c(NC(=O)c3ccncc3)cccc2C(=O)N([C@H](C)CO)C[C@@H]1C	61*	4	1	1	3	3	30	4	·
C=CCn1c(COc2ccccc2F)nnc1SCC(=O)NC(=O)NCc1ccco1	91*	41	-1	6	1	2	65*	2	-7
Cn1c(NC(=O)/C=C/c2ccccc2)cc(=O)n(C)c1=O	-43	3	-1	-2	-26	0	-7	-9	·
CCCCN(C)C(=O)c1ccc(Nc2nc(C(N)Cc3ccc(C(F)(F)F)cc3)cs2)nc1 (stereo not drawn)	·	-24	10	1	-63	·	·	·	·
CCOC(=O)N1CCN(c2c(NCC3CCCO3)c(=O)c2=O)CC1 (stereo not drawn)	82*	-3	-1	1	-3	0	-1	-7	·
Cc1sc2ncnc(SCC(=O)Nc3ncccc3O)c2c1C	59*	29	5	8	20	5	72*	-2	9.8*
CCN1CCCSC1=S	·	2	1	-1	0	·	·	·	·
CCCc1cc(=O)oc2cc(OCC(=O)NC(Cc3c[nH]c4ccc(O)cc34)C(=O)O)c(Cl)cc12 (stereo not drawn)	55*	3	0	0	11	7	51*	1	11*
CC(=O)Nc1ccc(S(=O)(=O)N(C)CC(=O)OCC(=O)N2CCN(C(=O)c3ccco3)CC2)cc1	74*	13	2	0	3	9	71*	-7	5
O=C(CCCCCCCCC(=O)N/N=C/c1ccco1)N/N=C/c1ccco1	51*	9	2	0	1	8	68*	-11	-7
CCCN1C(=O)/C(=c2\sc3nc(=O)c(Cc4ccc(C)cc4)nn3c2=O)c2ccccc21	5	2	6	3	-2	3	·	·	·
O=C(O)Cn1nncc1-c1ccc(C(F)(F)F)cc1	·	6	2	-1	1	·	·	·	·
C[C@H](CO)N1C[C@H](C)[C@@H](CN(C)Cc2ccc(-c3ccccc3)cc2)Oc2c(NS(=O)(=O)c3ccccc3)cccc2C1=O	62*	-8	2	-1	1	3	-5	-11	·
O=C(CN1C(=O)NC2(CCCCC2)C1=O)NCC(=O)Nc1ccc(F)c(F)c1	-2	3	-1	-2	0	3	-12	-15	·
CCN(CC1CCCO1)C(=O)CCc1nnc(CCc2ccccc2)o1 (stereo not drawn)	·	7	0	1	-1	·	·	·	·
CCCNC(=O)COC(=O)CCC(=O)c1ccc(F)cc1	11	-1	-1	-1	-1	4	·	·	·
CN(C)CCN1CCN(C2CN(CCc3ccccc3)S(=O)(=O)C2)CC1 (stereo not drawn)	·	21	14	-3	14	·	·	·	·
CCCNC(=O)C1(C)CCCN(C(=O)CN2C(=O)c3ccccc3C2=O)C1 (stereo not drawn)	·	2	0	-2	-7	·	·	·	·
CCOC(=O)C1C(C(=O)OC)=C(c2ccc(OC)cc2)c2ccccc2N1S(=O)(=O)C(F)(F)F (stereo not drawn)	-1	3	0	1	-20	2	·	·	·
SMILES	Scp1 inh	DNMT1 block	STEP inh	LMPTP inh	SUMO1-SIM PPI	GRK2 inh	Scp1 confirm	MG interference	Scp1 DSF
O=C(N/N=C/c1cc2c(cc1Br)OCO2)c1cc2ccccc2o1	58*	0	2	3	4	0	25	-3	·
COc1ccc([C@H]2CC(=O)C[C@@H](CCn3cc(CCc4ccccc4)nn3)O2)cc1	·	·	·	-1	6	·	·	·	·
C(=N\n1c2ccccc2c2ccccc21)/c1ccccc1	-8	-2	-1	2	-5	0	·	·	·
Cc1ccnc(NS(=O)(=O)c2ccc(N3C(=O)c4c(Cl)c(Cl)c(Cl)c(Cl)c4C3=O)cc2)n1	67*	12	17	0	29	4	27	-14	·
CC(NC(=O)c1noc2c1CCCC2)c1ccccc1 (stereo not drawn)	-4	2	-5	-1	-1	1	·	·	·
CCCCN(C(=O)c1cccc(-n2cccc2)c1)c1c(N)n(CCCC)c(=O)[nH]c1=O	70*	46	3	3	16	13	12	-22	·
CC(C)(C)S(=O)(=O)N1C[C@H]2CC/C=C\C/C(c3ccccc3)=C\2[C@@H]1CCO	-11	3	0	0	2	·	·	·	·
C[N+]1(CCOc2ccc([N+](=O)[O-])cc2)CCOCC1	106*	3	-1	-3	-13	3	85*	-11	-11
CCC(=O)N1CCCC(C)(C(=O)NS(=O)(=O)c2ccccc2Cl)C1 (stereo not drawn)	·	-1	-1	-3	0	·	·	·	·
O=C(Nc1ccc2c(c1)OCO2)c1cc(C2CCCCN2S(=O)(=O)c2ccccc2)on1 (stereo not drawn)	·	1	-2	2	6	·	·	·	·
O=C1CCN(Cc2ccccc2)S(=O)(=O)c2ccccc21	68*	3	1	1	4	3	63*	-16	-21
C/C(CC(=O)Nc1ccc2c(c1)OCCO2)=N\NC(=O)COc1cccc(C)c1	-5	-1	-3	1	4	1	·	·	·
Cc1ccc(NC(=O)c2cc(N3C(=O)CCC3=O)ccc2N2CCOCC2)cc1	-6	1	1	-1	11	4	·	·	·
COc1cccc(NC(=O)COC(=O)c2ccc(S(=O)(=O)NCc3ccco3)cc2)c1	60*	29	3	1	3	6	70*	-7	3
O=C(O)c1ccc(-c2nc3ccccc3s2)o1	1	0	0	-1	-7	0	·	·	·

Screening results as filed in PubChem BioAssay.
